ChEMBL document CHEMBL4732237, “Discovery of 4-alkoxy-2-aryl-6,7-dimethoxyquinolines as a new class of topoisomerase I inhibitors endowed with potent in vitro anticancer activity” (2021)

What was measured:
Format in all cases: functional
U-251 = test: Growth inhibition of human U-251 cells incubated for 48 hrs by sulforhodamine B assay
Summary of the method: (§1)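 NCI five-dose assay, with drug stocks in DMSO diluted in medium to five concentrations (10-fold or ½-log series). Cells in RPMI 1640/5% FBS were pre-incubated 24 h, and time-zero plates were TCA-fixed at drug addition. After 48 h at 37 °C, cells were TCA-fixed, SRB-stained and read at 515 nm. GI50 is from [(Ti-Tz)/(C-Tz)]×100 = 50, TGI from Ti = Tz, and LC50 from [(Ti-Tz)/Tz]×100 = -50.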

TK-10 = test: Growth inhibition of human TK-10 cells incubated for 48 hrs by sulforhodamine B assay; summary of the method: as §1
UACC-62 = test: Growth inhibition of human UACC-62 cells incubated for 48 hrs by sulforhodamine B assay; summary of the method: as §1
UACC-257 = test: Growth inhibition of human UACC-257 cells incubated for 48 hrs by sulforhodamine B assay; summary of the method: as §1
HOP-92 = test: Growth inhibition of human HOP-92 cells incubated for 48 hrs by sulforhodamine B assay
Summary of the method: (§2)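 NCI five-dose screen covering 0.01–100 µM, prepared as 10-fold or ½-log dilutions from DMSO stock. Cells in RPMI 1640 with 5% FBS were exposed for 48 h at 37 °C after 24 h preincubation. Adherent cells were fixed with TCA (final 10%) and suspension cells were settled before fixing. Stain was SRB, read at 515 nm. GI50 = 50% reduction in net protein increase versus control, with Tz taken at drug addition.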

NCI-H226 = test: Growth inhibition of human NCI-H226 cells incubated for 48 hrs by sulforhodamine B assay
Summary of the method: (§3)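 NCI five-dose screen (0.01–100 µM; five concentrations plus control). Cells grown in RPMI 1640/5% FBS/2 mM L-glutamine and preincubated 24 h, with time-zero plates TCA-fixed. Drug exposure 48 h at 37 °C, followed by SRB protein staining and reading at 515 nm. GI50 is the concentration at [(Ti-Tz)/(C-Tz)]×100 = 50.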

NCI/ADR-RES = test: Growth inhibition of human NCI/ADR-RES cells incubated for 48 hrs by sulforhodamine B assay; summary of the method: as §3
MDA-MB-435 = test: Growth inhibition of human MDA-MB-435 cells incubated for 48 hrs by sulforhodamine B assay; summary of the method: as §2
MDA-MB-231 = test: Growth inhibition of human MDA-MB-231 cells incubated for 48 hrs by sulforhodamine B assay; summary of the method: as §2
SN12C = test: Growth inhibition of human SN12C cells incubated for 48 hrs by sulforhodamine B assay; summary of the method: as §3
SF-295 = test: Growth inhibition of human SF-295 cells incubated for 48 hrs by sulforhodamine B assay; summary of the method: as §3
MDA-MB-468 = test: Growth inhibition of human MDA-MB-468 cells incubated for 48 hrs by sulforhodamine B assay; summary of the method: as §2
OVCAR-5 = test: Growth inhibition of human OVCAR-5 cells incubated for 48 hrs by sulforhodamine B assay; summary of the method: as §3
ACHN = test: Growth inhibition of human ACHN cells incubated for 48 hrs by sulforhodamine B assay; summary of the method: as §2
PC-3 = test: Growth inhibition of human PC-3 cells incubated for 48 hrs by sulforhodamine B assay; summary of the method: as §3
M14 = test: Growth inhibition of human M14 cells incubated for 48 hrs by sulforhodamine B assay; summary of the method: as §2
786-0 = test: Growth inhibition of human 786-0 cells incubated for 48 hrs by sulforhodamine B assay; summary of the method: as §2
NCI-H23 = test: Growth inhibition of human NCI-H23 cells incubated for 48 hrs by sulforhodamine B assay; summary of the method: as §3
CAKI-1 = test: Growth inhibition of human CAKI-1 cells incubated for 48 hrs by sulforhodamine B assay; summary of the method: as §2
BT-549 = test: Growth inhibition of human BT-549 cells incubated for 48 hrs by sulforhodamine B assay; summary of the method: as §2
SK-MEL-28 = test: Growth inhibition of human SK-MEL-28 cells incubated for 48 hrs by sulforhodamine B assay; summary of the method: as §3
SF-539 = test: Growth inhibition of human SF-539 cells incubated for 48 hrs by sulforhodamine B assay; summary of the method: as §3
SW-620 = test: Growth inhibition of human SW-620 cells incubated for 48 hrs by sulforhodamine B assay; summary of the method: as §1
SNB-19 = test: Growth inhibition of human SNB-19 cells incubated for 48 hrs by sulforhodamine B assay; summary of the method: as §3
A498 = test: Growth inhibition of human A498 cells incubated for 48 hrs by sulforhodamine B assay; summary of the method: as §1
NCI-H322M = test: Growth inhibition of human NCI-H322M cells incubated for 48 hrs by sulforhodamine B assay; summary of the method: as §3
T47D = test: Growth inhibition of human T47D cells incubated for 48 hrs by sulforhodamine B assay; summary of the method: as §1
UO-31 = test: Growth inhibition of human UO-31 cells incubated for 48 hrs by sulforhodamine B assay; summary of the method: as §1
HCT-116 = test: Growth inhibition of human HCT-116 cells incubated for 48 hrs by sulforhodamine B assay; summary of the method: as §2
NCI-H522 = test: Growth inhibition of human NCI-H522 cells incubated for 48 hrs by sulforhodamine B assay; summary of the method: as §3
SF-268 = test: Growth inhibition of human SF-268 cells incubated for 48 hrs by sulforhodamine B assay; summary of the method: as §3
CCRF-CEM = test: Growth inhibition of human CCRF-CEM cells incubated for 48 hrs by sulforhodamine B assay; summary of the method: as §2
HOP-62 = test: Growth inhibition of human HOP-62 cells incubated for 48 hrs by sulforhodamine B assay; summary of the method: as §2
MCF7 = test: Growth inhibition of human MCF7 cells incubated for 48 hrs by sulforhodamine B assay; summary of the method: as §2
K562 = test: Growth inhibition of human K562 cells incubated for 48 hrs by sulforhodamine B assay; summary of the method: as §2
OVCAR-8 = test: Growth inhibition of human OVCAR-8 cells incubated for 48 hrs by sulforhodamine B assay; summary of the method: as §3
MOLT-4 = test: Growth inhibition of human MOLT-4 cells incubated for 48 hrs by sulforhodamine B assay; summary of the method: as §3
Malme-3M = test: Growth inhibition of human Malme-3M cells incubated for 48 hrs by sulforhodamine B assay; summary of the method: as §3
HCT-29 = test: Growth inhibition of human […] cells incubated for 48 hrs by sulforhodamine B assay; summary of the method: as §2
DU-145 = test: Growth inhibition of human DU-145 cells incubated for 48 hrs by sulforhodamine B assay; summary of the method: as §2
A549 = test: Growth inhibition of human A549 cells incubated for 48 hrs by sulforhodamine B assay; summary of the method: as §2
SNB-75 = test: Growth inhibition of human SNB-75 cells incubated for 48 hrs by sulforhodamine B assay; summary of the method: as §3
COLO 205 = test: Growth inhibition of human COLO 205 cells incubated for 48 hrs by sulforhodamine B assay; summary of the method: as §2

Structure (SMILES): COc1cc2nc(-c3ccc(C(F)(F)F)cc3)cc(OCCCN3CCCCC3)c2cc1OC
- GI50 (U-251): 1100 nM
- GI50 (TK-10): 7800 nM
- GI50 (UACC-62): 1820 nM
- GI50 (UACC-257): 1700 nM
- GI50 (HOP-92): 678 nM
- GI50 (NCI-H226): 370 nM
- GI50 (NCI/ADR-RES): 522 nM
- GI50 (MDA-MB-435): 1230 nM
- GI50 (MDA-MB-231): 536 nM
- GI50 (SN12C): 668 nM
- GI50 (SF-295): 530 nM
- GI50 (MDA-MB-468): 1030 nM
- GI50 (OVCAR-5): 710 nM
- GI50 (ACHN): 1200 nM
- GI50 (PC-3): 1340 nM
- GI50 (M14): 327 nM
- GI50 (786-0): 2170 nM
- GI50 (NCI-H23): 1910 nM
- GI50 (CAKI-1): 272 nM
- GI50 (BT-549): 1480 nM
- GI50 (SK-MEL-28): 1260 nM
- GI50 (SF-539): 2080 nM
- GI50 (SW-620): 2910 nM
- GI50 (SNB-19): 2820 nM
- GI50 (A498): 1850 nM
- GI50 (NCI-H322M): 8700 nM
- GI50 (T47D): 454 nM
- GI50 (UO-31): 2000 nM
- GI50 (HCT-116): 429 nM
- GI50 (NCI-H522): 2440 nM
- GI50 (SF-268): 3760 nM
- GI50 (CCRF-CEM): 1830 nM
- GI50 (HOP-62): 947 nM
- GI50 (MCF7): 1160 nM
- GI50 (K562): 578 nM
- GI50 (OVCAR-8): 734 nM
- GI50 (MOLT-4): 1700 nM
- GI50 (Malme-3M): 1260 nM
- GI50 (HCT-29): 415 nM
- GI50 (DU-145): 1840 nM
- GI50 (A549): 722 nM
- GI50 (SNB-75): 1960 nM
- GI50 (COLO 205): 406 nM

Structure (SMILES): COc1cc2nc(-c3ccc(C(F)(F)F)cc3)cc(OCCCN3CCC(O)CC3)c2cc1OC
- GI50 (U-251): 2120 nM
- GI50 (TK-10): 11500 nM
- GI50 (UACC-62): 2610 nM
- GI50 (UACC-257): 2280 nM
- GI50 (HOP-92): 1680 nM
- GI50 (NCI-H226): 1590 nM
- GI50 (NCI/ADR-RES): 847 nM
- GI50 (MDA-MB-435): 2760 nM
- GI50 (MDA-MB-231): 919 nM
- GI50 (SN12C): 1440 nM
- GI50 (SF-295): 1610 nM
- GI50 (MDA-MB-468): 1630 nM
- GI50 (OVCAR-5): 3140 nM
- GI50 (ACHN): 3180 nM
- GI50 (PC-3): 3660 nM
- GI50 (M14): 535 nM
- GI50 (786-0): 4720 nM
- GI50 (NCI-H23): 6160 nM
- GI50 (CAKI-1): 376 nM
- GI50 (BT-549): 6590 nM
- GI50 (SK-MEL-28): 2380 nM
- GI50 (SF-539): 5750 nM
- GI50 (SW-620): 3530 nM
- GI50 (SNB-19): 10500 nM
- GI50 (A498): 2370 nM
- GI50 (NCI-H322M): 10200 nM
- GI50 (T47D): 2970 nM
- GI50 (UO-31): 2710 nM
- GI50 (HCT-116): 671 nM
- GI50 (NCI-H522): 4150 nM
- GI50 (SF-268): 5760 nM
- GI50 (CCRF-CEM): 3260 nM
- GI50 (HOP-62): 1800 nM
- GI50 (MCF7): 2570 nM
- GI50 (K562): 1790 nM
- GI50 (OVCAR-8): 1660 nM
- GI50 (MOLT-4): 3270 nM
- GI50 (Malme-3M): 2650 nM
- GI50 (HCT-29): 486 nM
- GI50 (DU-145): 4960 nM
- GI50 (A549): 1650 nM
- GI50 (SNB-75): 2580 nM
- GI50 (COLO 205): 456 nM
